High-throughput results from PubChem.
CRFBP-R2 agonist: CRF-BP/CRF-R2 complex agonism. activation, % at 13.2 µM. AID 588473. 350,000 compounds, 0.46% hits. HEK293 CRF-R2/CRF-BP, calcium dye fluorescence (FLIPR); percent of saturating CRF peptide response;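 active = activation of at least 50%, plus an integration ratio under a set limit after plate pattern correction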;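 note: plate controls were neutral control wells without compound for no effect and CRF at EC100 for full effect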
OXTR agonist: activates the human oxytocin receptor. P30559. activation, % at 3 µM. 320,000 compounds, 0.32% hits. CHO-OTR cells, Fluo-8 calcium fluorescence; normalized: DMSO 0%, oxytocin 100%;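 active = activation above the mean of all tested compounds plus 3 SD, cutoff set per screening run, cut at about 20% in these data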;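 note: peak over basal fluorescence ratio from a 100 s FLIPR kinetic read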
V1aR counter: counter-screen for oxytocin receptor agonists: human V1a receptor agonists; P37288; CHO-V1R cells, Fluo-8 calcium fluorescence, agonist mode; 0% DMSO, 100% 3 nM vasopressin; activation, % at 3 µM; 320,000 compounds, 0.25% hits; AID 2797;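 active = activation above the mean activation of all tested compounds plus 3 SD, per screening run, cut at about 20% in these data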;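 note: signal is peak over basal fluorescence ratio across a 100 second FLIPR read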
OXTR potentiator: potentiates the human oxytocin receptor response | P30559 | CHO-OTR cells, Fluo-8 calcium fluorescence, potentiator mode; 0% = oxytocin EC15, 100% = EC100 | activation, % at 3 µM | 320,000 compounds, 0.061% hits;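 active = activation above that plate's cutoff, the mean activation of tested compounds plus 3 SD, cut at about 6.6% in these data, passing the limit was not always enough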;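 note: 100% uses oxytocin at 75 nM as the full agonist control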
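test system = CHO-OTR cells, human receptor | compound = single-point 3.0 µM | schedule = 6 min compound pre-incubation at room temperature, 100 s kinetic read | signal = Fluo-8 no-wash calcium dye fluorescence, excitation 470-495 nm, emission 515-575 nm | repeats = single well per compound, singlicate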
TRPN1 ag: agonists of zebrafish TRPN1 channel; 220,000 compounds, 0.18% hits; HEK293 zebrafish TRPN1-YFP, Fluo-8 calcium fluorescence; 100% = response to 87 µM carbachol; activation, % at 3 µM;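 active = activation above its plate's cutoff, the mean activation of test wells on that plate plus 3 SD, cut at about 19% in these data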;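 note: 0% = DMSO alone and 100% = 87 µM carbachol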
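Material: zebrafish TRPN1-YFP in HEK293 cells. Doses: one dose of 3 µM, 0.3% DMSO. Incubation: dye 1 h 37 °C plus 30 min RT. Measured by: intracellular calcium fluorescence with Fluo-8.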
TRPML3 ag: activates the human TRPML3 channel. Q8TDD5. HEK293 TRPML3-YFP, Fluo-8 calcium fluorescence; 100% = the carbachol control signal. activation, % at 3 µM. 220,000 compounds, 0.29% hits. AID 1448;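 active = activation above its plate's cutoff, the mean activation of the plate's test wells plus 3 SD, cut at about 12% in these data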;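 note: 0% = DMSO only wells and 100% = carbachol wells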
Target sequence (Q8TDD5 whole entry, looked up): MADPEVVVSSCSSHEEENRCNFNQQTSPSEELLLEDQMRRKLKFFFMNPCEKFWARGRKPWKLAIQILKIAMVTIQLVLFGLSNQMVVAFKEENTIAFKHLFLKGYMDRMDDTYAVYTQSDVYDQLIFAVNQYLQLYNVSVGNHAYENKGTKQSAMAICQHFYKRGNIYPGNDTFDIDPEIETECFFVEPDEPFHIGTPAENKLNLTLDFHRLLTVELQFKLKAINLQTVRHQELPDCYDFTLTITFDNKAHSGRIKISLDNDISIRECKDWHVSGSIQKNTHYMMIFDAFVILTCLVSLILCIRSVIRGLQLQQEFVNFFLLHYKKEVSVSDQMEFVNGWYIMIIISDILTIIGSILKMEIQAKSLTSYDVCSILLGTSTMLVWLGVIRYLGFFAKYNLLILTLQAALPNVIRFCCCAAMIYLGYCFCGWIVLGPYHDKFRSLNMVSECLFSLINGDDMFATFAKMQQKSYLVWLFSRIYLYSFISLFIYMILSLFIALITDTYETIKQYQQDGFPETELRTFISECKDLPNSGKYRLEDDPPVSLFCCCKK
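system = HEK293 cells stably carrying human TRPML3-YFP | doses = one concentration, 3 µM nominal, 0.3% DMSO | timing = dye loading 1 h 37 °C then 30 min ambient, 125 s read | detection = Fluo-8 calcium dye fluorescence, ex 470-495, em 515-575 nm | benchmarks = high control carbachol 87 µM, low control DMSO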
TRPN1 ag 2: zebrafish TRPN1 agonism as TRPML3 agonist counter-screen; 310 compounds, 10% hits; shares compounds with TRPML3 ag; activation, % at 3 µM; HEK293 zebrafish TRPN1-YFP, Fluo-8 calcium fluorescence; scaled: carbachol wells 100%, DMSO wells 0%;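 active = mean activation over replicates above a set limit taken from the earlier TRPN1 channel primary screen, cut at about 19% in these data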;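 note: 100% = carbachol and 0% = 0.3% DMSO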
TRPML3 ag conf: confirmation of human TRPML3 channel agonists; activation, % at 3 µM; 310 compounds, 80% hits; shares compounds with TRPML3 ag; HEK293 TRPML3-YFP, Fluo-8 calcium fluorescence; 100% set by carbachol, 0% by DMSO;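 active = activation above a set limit derived from the earlier primary screen, cut at about 12% in these data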
The depositor's hits bear a star; / = no result shown. Only some compounds are listed: those with a hit (about 0.85% of all), similar ones and a draw of the others.

SMILES | CRFBP-R2 agonist | OXTR agonist | V1aR counter | OXTR potentiator | TRPN1 ag | TRPML3 ag | TRPN1 ag 2 | TRPML3 ag conf
COc1ccccc1N(C)S(=O)(=O)c1ccc(Cl)c(C(=O)OCc2c(C)noc2C)c1 | 20 | 0 | 5 | -7 | 1 | 41* | 0 | 39*
Cn1c(=O)c2[nH]c(NN=Cc3cccc(Br)c3)nc2n(C)c1=O | -6 | / | / | / | / | / | / | /
COc1cc(Nc2cc(C)nc3ncnn23)cc(OC)c1OC | 1 | 1 | 1 | 6 | 0 | 0 | / | /
COc1ccc(NS(=O)(=O)c2cccc(C(=O)N/N=C/c3cn(-c4ccccc4)nc3-c3ccccc3)c2)cc1 | -1 | -1 | -1 | -1 | 0 | 0 | / | /
CC12CCC(C(=O)N(CSC(=S)N/N=C\c3ccccc3)C1=O)C2(C)C (configuration not stated) | -2 | -2 | -1 | -16 | 0 | 43* | -1 | 2
CCC1CCCCN1S(=O)(=O)c1ccc(S(=O)(=O)N(Cc2cccs2)C2CC2)cc1 (configuration not stated) | 26 | 2 | 2 | -11 | 8 | 95* | 14 | 112*
CCOC(=O)N(O)c1ccc(C=Cc2ccccc2)cc1 | 1 | / | / | / | / | / | / | /
CCS(=O)(=O)N1CCC(C(=O)N2CCOCC2)CC1 | -3 | 0 | 1 | 1 | 2 | 1 | / | /
O=C(c1ccc([N+](=O)[O-])cc1)N(Cc1ccc(Cl)cc1Cl)N1C(=O)CCCC1=O | 53* | -1 | -1 | -6 | 2 | 16* | 2 | 25*
COc1ccc(N2C(=O)C(F)(F)C2c2ccccc2F)cc1 (configuration not stated) | -1 | / | / | / | -3 | 21* | -2 | 34*
CCOc1ccc(NC(=O)c2ccccc2NS(=O)(=O)c2ccc(F)cc2)c([N+](=O)[O-])c1 | 13 | 7 | 7 | -12 | 1 | 15* | 10 | 34*
O=S(=O)(c1ccc2ccccc2c1)N1CCCCCC1 | -2 | -2 | -1 | -10 | -2 | 81* | 0 | 62*
Cc1nnc(NC(=O)CCC(=O)NC2CCCCCCC2)s1 | 1 | 0 | 7 | -3 | / | / | / | /
CN(C)S(=O)(=O)c1ccc(N2CCCC2)c(C(=O)Nc2ccc(F)cc2F)c1 | 0 | 0 | 2 | -10 | / | / | / | /
Oc1c(Cl)cc(Cl)cc1Sc1cc(Cl)cc(Cl)c1O | / | 17 | 9 | -11 | 16 | 13* | 29* | 13*
CC(C)c1ccc(S(=O)(=O)N2CCCCC2)cc1 | 0 | -1 | -1 | -2 | 0 | 15* | -1 | 15*
O=S(=O)(Oc1ccccc1N1CCCCC1)c1ccccc1 | 0 | -3 | 0 | -8 | -1 | 13* | -1 | 14*
Cc1sccc1C1C(C#N)=C(N)SC(N)=C1C#N | / | 9 | 8 | -7 | 3 | 1 | / | /
Cc1cc(C)cc(N2C(=O)CSC2c2cccs2)c1 (configuration not stated) | 51* | -1 | 0 | -15 | -1 | 16* | 3 | 16*
COc1ccc(NC(=O)N(C)[C@H]2C[C@H]3c4[nH]c5ccc(-c6cccc(C)c6)cc5c4CCN3C[C@H]2[C@H](C)O)cc1 | 3 | / | / | / | / | / | / | /
O=S(=O)(Cc1cc(Cl)nc(-c2ccccc2)n1)c1ccccc1 | -1 | -2 | -2 | 0 | -1 | 19* | -1 | 35*
CSCCC(NC(=O)c1ccccc1)C(=O)N/N=C(\C)Cc1ccccc1 (configuration not stated) | 44 | / | / | / | / | / | / | /
N#C/C(=C\c1ccc(-c2ccccc2C(=O)O)o1)c1nc2ccccc2[nH]1 | 32 | 8 | 9 | -3 | / | / | / | /
COc1cc(N2CCC(O)CC2)ccc1Nc1nnc(Cl)c(Nc2ccccc2S(C)(=O)=O)n1 | -1 | / | / | / | / | / | / | /
COc1ccccc1NS(=O)(=O)c1cc(C(=O)NCCC(C)C)ccc1F | 85* | 0 | 1 | -6 | 9 | 17* | 22* | 35*
SMILES | CRFBP-R2 agonist | OXTR agonist | V1aR counter | OXTR potentiator | TRPN1 ag | TRPML3 ag | TRPN1 ag 2 | TRPML3 ag conf
CC(c1ccccc1)C1CC(=O)N(C2CCCCC2)C1=O (configuration not stated) | 1 | -2 | -2 | -6 | -1 | 27* | 0 | 25*
Cc1ccc(S(=O)(=O)n2nccc2-c2c(-c3ccccc3)noc2C)cc1 | 5 | -2 | 2 | -13 | 1 | 120* | -1 | 94*
CCCCn1c(C)cc(C)c(S(=O)(=O)c2ccccc2C)c1=O | 2 | -1 | -1 | -9 | -2 | 18* | -2 | 58*
CCCCOc1ccc(-c2nc(/C=N/c3nccs3)c(O)o2)cc1 | -1 | 2 | 0 | 6 | 0 | 0 | / | /
Cc1cc(C)c(S(=O)(=O)Nc2ccccc2-c2ccccc2)c(C)c1 | 4 | -2 | -1 | -8 | 0 | 13* | 0 | 45*
CCN(CC)C(=O)C1=C(C)N(Cc2ccccc2)C(=O)C(CC(=O)NCCN2CCOCC2)C1 (configuration not stated) | -3 | / | / | / | / | / | / | /
CCCCn1c(N)c(N(CCOC)C(=O)CCCc2nc3ccccc3c(=O)[nH]2)c(=O)[nH]c1=O | 1 | 1 | 0 | -4 | / | / | / | /
O=S(=O)(c1ccc2ccccc2c1)N1CCCCC1 | 1 | -2 | -1 | -1 | 0 | 16* | 0 | 12*
COc1ccc(C(=O)Nc2nnc(-c3ccccc3)o2)cc1OC | -1 | -1 | 0 | -3 | 0 | 1 | / | /
Cc1ccc(C(=O)NCC(=O)N(C)Cc2ccc(Cl)cc2Cl)s1 | -2 | / | / | / | / | / | / | /
CCCSc1nc(C)cc(C)c1S(=O)(=O)c1ccccc1C | -2 | -1 | 1 | -17 | -1 | 4 | / | /
COc1ccc(C(C)(C)C)cc1NC(=O)c1cc(S(=O)(=O)N(C)C)ccc1N1CCCC1 | -2 | -3 | -2 | -9 | -2 | 34* | 0 | 33*
O=S(=O)(c1cnc(Cl)c(Br)c1)N1CCc2ccccc21 | 0 | 0 | -1 | -3 | -3 | 14* | -2 | 50*
CN(C)S(=O)(=O)N1CCN(c2cc(Cl)ccc2Cl)CC1 | 1 | -1 | 0 | -11 | -1 | 16* | -2 | 18*
Cc1onc(-c2ccccc2)c1C(=O)N(Cc1ccco1)Cc1cccs1 | -1 | / | / | / | -2 | 29* | -3 | 19*
Cc1ccc(CNc2ccc3c(c2)ncn3C(C)C)cc1 | 61* | -1 | 3 | -6 | 13 | 36* | 36* | 29*
Cc1ccc(NCc2nnc(SCC(=O)c3ccc4c(c3)OCCO4)o2)c(C)c1 | -1 | 3 | 1 | -2 | 1 | 0 | / | /
